# Measured values from different studies.
# Protocols differ between the studies behind these lines.
SMILES,test,test system,setting,solubility
N=C(N)NCCC[C@H](NC(=O)[C@@H](NC(=O)[C@H](Cc1cscn1)NC(=O)CCc1ccccc1)C1CCCCC1)C(=O)c1nc2ccccc2s1,,PBS,"90 min, pH 7.4",> 10 µM
Cc1c(C(=O)O)ccc2c3n(nc12)[C@@H]1[C@H](C3)N(CC2CC2)[C@@]2(C(=O)Nc3cc(Cl)ccc32)[C@H]1c1cccc(Cl)c1F,,FaSSIF,,50 µg/mL
O=[N+]([O-])c1cccc(/C=N/c2c(-c3ccccc3)nc3ccc(Cl)cn23)c1,,aqueous buffer,pH 7,25 µg/mL
N#C[C@@]12C[C@@H]1[C@@H](n1cnc3c(N[C@@H](C4CCC4)C4CC4)nc(I)nc31)[C@H](O)[C@@H]2O,,aqueous buffer,pH 7.4,50 µg/mL
Cc1noc(C)c1CC(=O)N1CCOc2c(cc(-c3cccc(Cl)c3)cc2OCC2CCCN(C)C2)C1 (stereo not drawn),,water,,75 µM
Cn1cnc2ccc(Nc3c(F)ccc(NS(=O)(=O)N4CC(F)C4)c3Cl)c(Cl)c2c1=O,,aqueous buffer,pH 2.05,2 µg/mL
CC(=Nc1ccc(N=Cc2ccc3[nH]cnc3c2)cc1)N(C)C,shake flask,PBS,"24 h, pH 7.4, 25 °C",~20 µg/mL
Cc1cccn2c(=O)c3cc(C(=O)N[C@@H](C)c4ccccc4)c(N)[n+](CCOCCO)c3nc12,,PBS,,> 20 µM
Cc1ccc(Cn2cc(C(=O)NN)c(=O)c3cc(Oc4ccccc4)ccc32)cc1,shake flask,PBS,"24 h, pH 6.5, 25 °C",< 5 µM
CC(=O)C(C)n1c(CN2CCN(c3cccc(Cl)c3)CC2)nc2c1c(=O)n(C)c(=O)n2C (stereo not drawn),,PBS,,> 20 µM
Cn1cncc1[C@@](N)(c1ccc(Cl)cc1)c1ccc2c(c1)c(-c1cccc(Cl)c1)cc(=O)n2C,,water,"pH 7.6, 25 °C",0.12 µg/mL
O=[N+]([O-])c1ccccc1/C=N/c1c(-c2ccccc2)nc2ccc(Cl)cn12,,aqueous buffer,pH 7,< 1 µg/mL
